Source: BindingDB's records for doi:10.1016/j.bmc.2020.115710 (Indiana University School of Medicine, 2020)

What was measured:
Co-chaperonin GroES [1] = molecular target: T1, Co-chaperonin GroES (Escherichia coli, UniProt Q7BGE6); test: Inhibition of Escherichia coli GroEL/ES assessed as inhibition of native malate dehydrogenase treated after denatured malate dehydrogenase completely refold
T1 sequence (Q7BGE6 whole entry): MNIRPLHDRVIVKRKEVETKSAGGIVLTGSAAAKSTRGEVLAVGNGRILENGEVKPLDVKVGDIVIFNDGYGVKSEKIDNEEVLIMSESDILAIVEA
Procedure, shortened: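 Counter-screen on native MDH activity: compounds are added only after GroEL/ES has fully refolded the denatured MDH, so the assay flags compounds that act on the MDH reporter reaction itself. IC50 values are averages from at least five replicates. […] DMSO serves as the negative control.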

Co-chaperonin GroES [2] = molecular target: T1, Co-chaperonin GroES; test: Inhibition of Escherichia coli GroEL/ES assessed as inhibition of native malate dehydrogenase treated after denatured malate dehydrogenase completely refold in presence of NfsB nitroreductase
Procedure, shortened: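 Native MDH counter-screen with 10 µg/mL E. coli NfsB nitroreductase added to the initial GroEL/ES-dMDH solution. Compounds are added after the EDTA quench, then incubated 10 min at 37°C with NADH to bioactivate nitrofurans. Compounds in the reporter step span 56 µM to 25 nM (3-fold series).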

SMILES: COc1ccc(C(=O)N/N=C/c2ccc([N+](=O)[O-])o2)cc1
- IC50 (Co-chaperonin GroES [1]): > 63 µM
- IC50 (Co-chaperonin GroES [2]): > 56 µM

SMILES: O=C(N/N=C/c1ccc([N+](=O)[O-])o1)c1cccs1
- IC50 (Co-chaperonin GroES [1]): > 63 µM
- IC50 (Co-chaperonin GroES [2]): > 56 µM

SMILES: CN(C)c1ccc(C(=O)N/N=C/c2ccc([N+](=O)[O-])o2)cc1
- IC50 (Co-chaperonin GroES [1]): > 63 µM
- IC50 (Co-chaperonin GroES [2]): > 56 µM

SMILES: O=C(N/N=C/c1ccc([N+](=O)[O-])o1)c1ccncc1 [N-[(E)-(5-nitro-2-furanyl)methylideneamino]-4-pyridinecarboxamide]
- IC50 (Co-chaperonin GroES [1]): > 63 µM
- IC50 (Co-chaperonin GroES [2]): > 56 µM

SMILES: O=C(N/N=C/c1ccc([N+](=O)[O-])o1)c1ccc(O)cc1 [NIFUROXAZIDE]
- IC50 (Co-chaperonin GroES [1]): > 63 µM
- IC50 (Co-chaperonin GroES [2]): > 56 µM

SMILES: O=C(N/N=C/c1ccc([N+](=O)[O-])o1)c1ccccc1
- IC50 (Co-chaperonin GroES [1]): > 63 µM
- IC50 (Co-chaperonin GroES [2]): > 56 µM

SMILES: O=C(N/N=C/c1ccc([N+](=O)[O-])o1)c1ccc(Cl)s1
- IC50 (Co-chaperonin GroES [1]): > 63 µM
- IC50 (Co-chaperonin GroES [2]): > 56 µM

SMILES: O=C1CN(/N=C/c2ccc([N+](=O)[O-])o2)C(=O)N1 [MLS000028500]
- IC50 (Co-chaperonin GroES [1]): > 63 µM
- IC50 (Co-chaperonin GroES [2]): > 56 µM
